Results taken from ChEMBL document CHEMBL1131080, “Structure-based design and synthesis of high affinity tripeptide ligands of the Grb2-SH2 domain” (J Med Chem, 1998).

What was measured:
[1] = biological target: T1, Growth factor receptor-bound protein 2 (Homo sapiens, UniProt P62993); assay: Inhibition of Grb2-SH2 domain binding to phospho-EGF receptor intracellular C-terminal domain; format: biochemical
Summary of the method: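 Phosphorylated MBP-EGFR C-terminal domain (residues 976–1210, expressed in E. coli) is immobilized on plates and incubated with GST/Grb2-SH2 in the presence of phosphopeptide or buffer. Bound SH2 is detected with rabbit anti-GST and HRP anti-rabbit antibody, using TMB substrate read at 655 nm. Inhibition is the % absorbance reduction versus no inhibitor; IC50 comes from nonlinear regression.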

[2] = biological target: T1, Growth factor receptor-bound protein 2; assay: Inhibition of Grb2 SH2 domain binding to biotinylated phosphopeptide
Summary of the method: (§1)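 Competition ELISA. Biotinylated phosphopeptide (10 ng/mL in 50 mM Tris, pH 7.5) is captured overnight at 4 °C on streptavidin-coated plates. Wells then receive GST-SH2 fusion (Grb2 3.2 ng/mL, Lck 3.2 ng/mL, p85 N-terminal 0.7 ng/mL) with varying unlabeled peptide or buffer, in TBS/0.1% Tween. Detection is rabbit anti-GST, then peroxidase anti-rabbit IgG with TMB. IC50 comes from nonlinear regression of % absorbance reduction.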

[3] = biological target: Tyrosine-protein kinase Lck (Homo sapiens, UniProt P06239); assay: Inhibition of p56lck SH2 domain binding to biotinylated phosphopeptide; summary of the method: as §1
Chain of Tyrosine-protein kinase Lck (P06239 whole entry, the tested form may be a part): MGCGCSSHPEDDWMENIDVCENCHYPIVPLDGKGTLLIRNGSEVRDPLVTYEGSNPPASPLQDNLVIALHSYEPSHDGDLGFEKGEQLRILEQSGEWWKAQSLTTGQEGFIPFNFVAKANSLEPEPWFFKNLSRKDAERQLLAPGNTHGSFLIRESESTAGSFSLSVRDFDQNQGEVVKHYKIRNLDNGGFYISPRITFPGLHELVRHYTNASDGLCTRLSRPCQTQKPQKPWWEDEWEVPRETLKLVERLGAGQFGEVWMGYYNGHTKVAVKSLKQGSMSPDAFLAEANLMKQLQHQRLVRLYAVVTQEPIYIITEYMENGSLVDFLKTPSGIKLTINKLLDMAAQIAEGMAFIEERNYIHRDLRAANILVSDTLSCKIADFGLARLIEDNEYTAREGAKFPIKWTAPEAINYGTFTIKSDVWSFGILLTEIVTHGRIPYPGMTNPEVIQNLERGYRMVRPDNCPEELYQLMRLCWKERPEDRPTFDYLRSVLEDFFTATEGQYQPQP

[4] = Inhibition of p85 SH2 domain binding to biotinylated phosphopeptide; summary of the method: as §1

T1 sequence (P62993 whole entry, the tested form may be a part): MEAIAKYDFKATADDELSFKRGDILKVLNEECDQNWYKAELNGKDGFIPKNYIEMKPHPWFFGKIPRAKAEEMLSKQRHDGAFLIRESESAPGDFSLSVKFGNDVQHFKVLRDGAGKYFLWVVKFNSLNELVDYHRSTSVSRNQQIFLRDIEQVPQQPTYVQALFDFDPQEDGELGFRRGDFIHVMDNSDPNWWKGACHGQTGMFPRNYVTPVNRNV

Row | Structure (SMILES) | IC50 [1] [nM] | IC50 [2] [nM] | IC50 [3] [µM] | IC50 [4] [µM]
1 | CC[C@H](C)[C@H](NC(=O)[C@@H](N)Cc1ccc(OP(=O)(OC(C)=O)OC(C)=O)cc1)C(=O)N[C@@H](CC(=O)NCCCc1ccc(Cl)cc1Cl)C(=O)O | 1500 | – | – | –
2 | CC[C@H](C)[C@H](NC(=O)[C@@H](N)Cc1ccc(OP(=O)(OC(C)=O)OC(C)=O)cc1)C(=O)N[C@@H](CC(=O)NCCCc1cccc2ccccc12)C(=O)O | 330 | 580 | > 10 | > 10
3 | CC[C@H](C)[C@H](NC(=O)[C@@H](N)Cc1ccc(OP(=O)(OC(C)=O)OC(C)=O)cc1)C(=O)N[C@@H](CC(=O)NCCCc1ccccc1)C(=O)O | 2300 | – | – | –
4 | CC[C@H](C)[C@H](NC(=O)[C@@H](N)Cc1ccc(OP(=O)(OC(C)=O)OC(C)=O)cc1)C(=O)N[C@@H](CC(=O)NCC(C)C)C(=O)O | 3200 | – | – | –
5 | CC[C@H](C)[C@H](NC(=O)[C@@H](N)Cc1ccc(OP(=O)(OC(C)=O)OC(C)=O)cc1)C(=O)N[C@@H](CC(=O)NCCC(C)C)C(=O)O | 3100 | – | – | –
6 | CC[C@H](C)[C@H](NC(=O)[C@@H](N)Cc1ccc(OP(=O)(OC(C)=O)OC(C)=O)cc1)C(=O)N[C@@H](CC(N)=O)C(=O)O | 8900 | – | – | –
7 | CCCCC(CC)CNC(=O)C[C@H](NC(=O)[C@@H](NC(=O)[C@@H](N)Cc1ccc(OP(=O)(OC(C)=O)OC(C)=O)cc1)[C@@H](C)CC)C(=O)O (stereo not given in full) | 1600 | – | – | –
